Compound activity (PubChem BioAssay)
Pemphigus Ab inh: inhibitors of pemphigus antibody binding to human desmoglein-3; P32926; binding (percent of control), % at 10 µM; 310,000 compounds, 0.48% hits; DSG3-coupled beads, scFv-anti-DSG3-GFP binding, flow cytometry; stronger effect = lower value; AID 588358;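 active means binding more than 3 SD below its plate's average and above zero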
Target sequence (P32926 whole entry, looked up): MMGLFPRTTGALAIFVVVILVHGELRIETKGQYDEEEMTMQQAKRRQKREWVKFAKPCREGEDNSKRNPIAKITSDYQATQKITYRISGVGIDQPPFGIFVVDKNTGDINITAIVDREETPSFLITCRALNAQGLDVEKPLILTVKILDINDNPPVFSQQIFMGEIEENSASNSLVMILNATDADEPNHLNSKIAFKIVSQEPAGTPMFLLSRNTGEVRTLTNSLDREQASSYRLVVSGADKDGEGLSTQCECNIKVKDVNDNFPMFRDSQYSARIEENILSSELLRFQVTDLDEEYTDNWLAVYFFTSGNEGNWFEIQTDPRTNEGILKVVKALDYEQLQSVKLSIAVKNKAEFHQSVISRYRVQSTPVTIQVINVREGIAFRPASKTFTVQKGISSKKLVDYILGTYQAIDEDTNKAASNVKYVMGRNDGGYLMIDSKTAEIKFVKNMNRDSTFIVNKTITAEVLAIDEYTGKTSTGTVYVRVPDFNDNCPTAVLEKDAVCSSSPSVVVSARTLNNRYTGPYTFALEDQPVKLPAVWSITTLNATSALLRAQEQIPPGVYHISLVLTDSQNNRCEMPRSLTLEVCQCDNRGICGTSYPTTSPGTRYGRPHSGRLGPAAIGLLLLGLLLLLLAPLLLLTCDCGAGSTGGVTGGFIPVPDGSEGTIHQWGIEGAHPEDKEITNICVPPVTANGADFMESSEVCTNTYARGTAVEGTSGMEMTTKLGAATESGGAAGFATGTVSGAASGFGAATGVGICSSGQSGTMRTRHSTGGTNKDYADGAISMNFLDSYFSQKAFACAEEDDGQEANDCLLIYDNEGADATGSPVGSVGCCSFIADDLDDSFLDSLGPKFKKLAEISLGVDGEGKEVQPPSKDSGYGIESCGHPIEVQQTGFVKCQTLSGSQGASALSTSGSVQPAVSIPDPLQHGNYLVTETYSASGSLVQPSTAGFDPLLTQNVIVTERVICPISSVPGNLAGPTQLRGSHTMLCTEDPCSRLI
TRPC4 act: opens the mouse TRPC4 cation channel | 310,000 compounds, 0.49% hits | HEK293 TRPC4beta/mu-opioid, Fluo4 calcium fluorescence; stronger effect = higher value | AID 2237 | B-score at 10 µM;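 active means B-score above 5 SD of library B-scores, and initial fluorescence ratio not above library mean plus 5 SD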;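 further: positive B-score marks a calcium rise read as TRPC4 activation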
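System: HEK293 cells stably co-expressing mouse TRPC4beta and mu-opioid receptor; Schedule: Fluo4 dye loading 45 min at room temperature, 110 s recording; Detection: Fluo4 fluorescence, kinetic; Evaluation: B-scored integrated calcium fluorescence ratio; Controls: buffer (low) and maximal DAMGO (high).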
TRPC4 PAM: allosterically enhances the mouse TRPC4 cation channel | HEK293 TRPC4beta/mu-opioid, DAMGO EC20, Fluo-4 Ca2+ flux; stronger effect = higher value | Q9QUQ5 | B-score at 10 µM | 310,000 compounds, 0.42% hits;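 active means B-score of calcium response area above 5 SD of library B-scores, with initial fluorescence ratio within 5 SD of library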
TRPC6 activator: activates the mouse TRPC6 cation channel; HEK293-TRPC6 membrane potential dye fluorescence; stronger effect = higher value; B-score at 10 µM; AID 2550; 310,000 compounds, 0.13% hits; Q61143;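 active means B-score of the integrated fluorescence ratio above library mean plus 3 SD, and starting fluorescence ratio within library mean plus 5 SD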;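 further: higher score means more depolarization so channel activation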
TRPC6 inh: blocks the mouse TRPC6 cation channel; 310,000 compounds, 1.1% hits; Q61143; HEK293-TRPC6, membrane potential dye, ACh-evoked depolarization; stronger effect = lower value; B-score at 10 µM;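 active means B-score under library mean minus 3 SD, initial fluorescence not abnormally high, positive integrated signal ratio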;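 further: B-score derived from integrated fluorescence ratio over the kinetic read; more negative B-score means stronger inhibition of depolarization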
TRPC4 inh: blocks the mouse TRPC4 cation channel. HEK293 TRPC4beta/mu-opioid, DAMGO-evoked Fluo4 calcium flux; stronger effect = lower value. Q9QUQ5. 300,000 compounds, 0.39% hits. AID 2247. B-score at 10 µM;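 active means B-score over 3 SD under the library average, no early fluorescence shift, positive overall ratio signal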
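test system = HEK293 cells with stable TRPC4beta plus mu-opioid receptor expression | detection = Fluo4 Ca2+ flux fluorescence | read-out = integrated fluorescence ratio relative to baseline, converted to per-well B score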
TRPC4 sel inh 2: mouse TRPC4 off-target activity of TRPC6 inhibitors, second screen. shares compounds with TRPC6 inh. AID 2776. 920 compounds, 42% hits. inhibition, % at 10 µM. HEK293 TRPC4/MOR, membrane potential dye fluorescence; channel activated by saturating DAMGO dose;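 active means compounds whose fluorescence signal differed from control wells by over 3 SD, either direction, in both duplicate plates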
TRPC4 spec: mouse TRPC4 off-target activity of TRPC6 inhibitors; shares compounds with TRPC6 inh; HEK293 TRPC4/mu-opioid, membrane potential fluorescence; activity change, negative = inhibition, % at 10 µM; 920 compounds, 61% hits; AID 2777;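 active means rise or fall in signal beyond 3 SD of buffer-only wells in both replicate plates, either sign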;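 further: integrated kinetic ratio of fluorescence range over baseline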
HEK293 MPD ctr 2-1: parental HEK293 nonspecific activity of TRPC6 inhibitors, second screen; shares compounds with TRPC6 inh; signal change vs control, % at 10 µM; 920 compounds, 31% hits; parental HEK293 membrane potential dye fluorescence; maximal acetylcholine challenge after compound addition;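 active means membrane potential signal moving either way by over 3 SD of the maximum-effect control, in both duplicate plates, meaning non-specific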
HEK293 MPD ctr-1: counter-screen for TRPC6 inhibitors: effect in parental HEK293 cells; shares compounds with TRPC6 inh; parental HEK293 membrane potential dye fluorescence; membrane potential signal change, % at 10 µM; 920 compounds, 60% hits; AID 2780;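 active means membrane potential signal shifting up or down by more than 3 SD of buffer-only wells, on both duplicate plates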
HEK293 MPD ctr-2: parental HEK293 nonspecific activity of TRPC6 modulators; membrane potential signal change, % at 10 µM; 2,400 compounds, 51% hits; shares compounds with TRPC6 inh; membrane potential dye fluorescence; AID 488924;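 active means membrane potential signal moves up or down beyond 5 SD from buffer-only wells, on both duplicate plates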
HEK293 MPD ctr 2-2: second check of TRPC6 modulator effects in parental HEK293 cells. shares compounds with TRPC6 inh. membrane potential dye fluorescence; after compound, maximal acetylcholine stimulation. inhibition, % at 10 µM. 2,400 compounds, 14% hits. AID 488926;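 active means membrane potential signal drops by more than 5 SD from the mean control signal, in both duplicate plates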
TRPC4 ctr mod: tests whether TRPC6 modulators also affect mouse TRPC4. percent change from control (negative = decrease, positive = increase), % at 10 µM. shares compounds with TRPC6 inh. 2,400 compounds, 69% hits. HEK293 TRPC4/mu-opioid, membrane potential fluorescence;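 active means membrane potential signal moved up or down beyond 5 SD of buffer control wells, in both duplicate plates, actives on both sides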
TRPC4 ctr inh 2: second selectivity test of TRPC6 modulators against mouse TRPC4 | AID 488928 | inhibition, % at 10 µM | HEK293 TRPC4/mu-opioid, membrane potential dye fluorescence; stimulated with maximal-effect DAMGO | shares compounds with TRPC6 inh | 2,400 compounds, 55% hits;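 active means drop in membrane potential signal beyond 5 SD of the control wells in both duplicate plates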;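 further: TRPC4 counter screen for TRPC6 hits run under conditions tuned for TRPC6 not TRPC4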
TRPC6 inh conf: mouse TRPC6 inhibitor confirmation; shares compounds with TRPC6 inh; HEK293-TRPC6, membrane potential dye, ACh-evoked depolarization; inhibition, % at 10 µM; 3,300 compounds, 43% hits;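 active means fluorescence ratio falls more than 5 SD below the full-stimulation control mean, in both duplicate runs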;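 further: integrated fluorescence ratio of peak minus minimum over baseline after agonist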
TRPC6 act confirm: confirmation of mouse TRPC6 activators | shares compounds with TRPC6 inh | HEK293-TRPC6 membrane potential dye fluorescence, FDSS | activation, % at 10 µM | 2,800 compounds, 11% hits | AID 488961;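 active means ratio signal rise beyond 5 SD above unstimulated control wells' mean, seen in both duplicate runs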
Of the large screens only hits and unclear results are named; the others gave an inactive call (follow-up assays come after a bar, where shown). Hits are enriched below; roughly 2.5% of the tested compounds scored in any of these assays.

CC1CCCN(C(=O)C2COc3ccccc3O2)C1 (configuration not stated)	TRPC6 inh -5 | HEK293 MPD ctr-2 inactive | HEK293 MPD ctr 2-2 inactive | TRPC4 ctr mod 8.5% | TRPC4 ctr inh 2 inactive | TRPC6 inh conf 49%
Cc1cc(C)cc(N=Cc2[nH]c3ccc(Br)c(Cl)c3c2O)c1	TRPC4 PAM 11, TRPC6 activator 36 | HEK293 MPD ctr-2 inactive | HEK293 MPD ctr 2-2 inactive | TRPC4 ctr mod inactive | TRPC4 ctr inh 2 inactive | TRPC6 inh conf inactive | TRPC6 act confirm inactive
Clc1ccc2c(c1)C(N1CCNCC1)=Nc1ccccc1O2	TRPC6 inh -5.1 | HEK293 MPD ctr-2 inactive | HEK293 MPD ctr 2-2 inactive | TRPC4 ctr mod 8.0% | TRPC4 ctr inh 2 48% | TRPC6 inh conf inactive | TRPC6 act confirm inactive
CCCC(c1nnnn1CC1CCCO1)N1CCN(c2ccccc2)CC1 (configuration not stated)	none
COc1ccc(Cn2c(=N)c(C(=O)NCC3CCCO3)cc3c(=O)n4ccccc4nc32)cc1 (configuration not stated)	TRPC6 inh -6.45 | HEK293 MPD ctr-2 inactive | HEK293 MPD ctr 2-2 inactive | TRPC4 ctr mod -10.0% | TRPC4 ctr inh 2 36.5% | TRPC6 inh conf 43.5% | TRPC6 act confirm inactive
Cc1[nH]nc(-c2ccc(O)cc2O)c1-c1ccc(Cl)cc1	TRPC6 inh -5.75, TRPC4 inh -7 (no result: Pemphigus Ab inh) | HEK293 MPD ctr-2 -79.0% | HEK293 MPD ctr 2-2 inactive | TRPC4 ctr mod -22.5% | TRPC4 ctr inh 2 80.5% | TRPC6 inh conf inactive | TRPC6 act confirm inactive
O=[N+]([O-])c1ccc(Cl)c(-c2ccc(/C=N/n3cnnc3)o2)c1	TRPC6 inh -7.3 | HEK293 MPD ctr-2 -154% | HEK293 MPD ctr 2-2 inactive | TRPC4 ctr mod -30% | TRPC4 ctr inh 2 inactive | TRPC6 inh conf inactive | TRPC6 act confirm inactive
CC(=O)Nc1cccc(C(=O)OCC(=O)N(c2ccccc2)C2CCS(=O)(=O)C2)c1 (configuration not stated)	none (no result: TRPC4 act, TRPC4 PAM, TRPC6 activator, TRPC6 inh, TRPC4 inh)
O=C(CSc1n[nH]c(=O)[nH]c1=O)N/N=C/c1ccccc1	none
COC(=O)c1cc(S(=O)(=O)N2CCCC2=O)c(Cl)cc1Cl	none
CCCC[n+]1ccc(-c2nc3ccc([N+](=O)[O-])cc3[nH]2)cc1	TRPC6 inh -6.8 | TRPC4 sel inh 2 56% | TRPC4 spec -17% | HEK293 MPD ctr 2-1 -90% | HEK293 MPD ctr-1 -262% | TRPC6 inh conf 73% | TRPC6 act confirm inactive
CCN(CC)CCNC1=NCCn2c1cc1cc(OC)ccc12	TRPC6 inh -6.7 | HEK293 MPD ctr-2 -146% | HEK293 MPD ctr 2-2 inactive | TRPC4 ctr mod -28% | TRPC4 ctr inh 2 44% | TRPC6 inh conf inactive | TRPC6 act confirm inactive
CCc1nnc(NC(=O)CSc2nnc(-c3ccccc3NC(=O)c3ccccc3)o2)s1	none
CC(C)CN1CCC(=O)N([C@H](CSc2ccccc2)Cc2ccccc2)CC1	none (no result: TRPC4 inh)
COc1ccc2cc3[n+](cc2c1OC)CCc1cc2c(cc1-3)OCO2	TRPC6 inh -5.2 | HEK293 MPD ctr-2 inactive | HEK293 MPD ctr 2-2 110% | TRPC4 ctr mod inactive | TRPC4 ctr inh 2 inactive | TRPC6 inh conf inactive | TRPC6 act confirm inactive
O=C(Nc1ccc(-c2n[nH]c(=S)o2)cc1)c1ccccc1	none
CC[C@]12c3[nH]c4ccc(OC)cc4c3CCN1C(=O)C(CC(=O)NCc1ccc(OC)c(OC)c1)C[C@@H]2C(=O)N1CCN(C(=O)C2CC2)CC1 (some centres not stated)	none (no result: TRPC4 act, TRPC4 PAM, TRPC6 activator, TRPC6 inh, TRPC4 inh)
O=C(N/N=C/C(Cl)=C/c1ccc([N+](=O)[O-])cc1)C(=O)Nc1ccccc1C(=O)O	none
Cc1ccc(S(=O)(=O)/N=C(\CCl)N2CCOCC2)cc1	none
CCN(CC)c1ccc(Nc2nc(N3CCOCC3)c3ccccc3n2)cc1	TRPC6 inh -5.2 | HEK293 MPD ctr-2 -143% | HEK293 MPD ctr 2-2 inactive | TRPC4 ctr mod -32% | TRPC4 ctr inh 2 56% | TRPC6 inh conf inactive | TRPC6 act confirm inactive
CCC1(c2ccccc2)NC(=O)N(CC(=O)N2CC(=O)Nc3ccccc32)C1=O (configuration not stated)	none (no result: TRPC4 act, TRPC4 PAM, TRPC6 activator, TRPC6 inh, TRPC4 inh)
Cc1ccc2nc3c(cc(C(=O)NCCc4ccccc4)c(=N)n3CCCN3CCOCC3)c(=O)n2c1	TRPC6 inh -5.98 | HEK293 MPD ctr-2 inactive | HEK293 MPD ctr 2-2 inactive | TRPC4 ctr mod inactive | TRPC4 ctr inh 2 53.5% | TRPC6 inh conf inactive | TRPC6 act confirm inactive
CN(C)c1cc[n+](CC(=O)Nc2ccc(Oc3ccccc3)cc2)cc1	TRPC6 inh -6.3 | HEK293 MPD ctr-2 inactive | HEK293 MPD ctr 2-2 inactive | TRPC4 ctr mod -10% | TRPC4 ctr inh 2 inactive | TRPC6 inh conf inactive | TRPC6 act confirm inactive
Cc1nc2cc(C(F)(F)F)ccc2n1C1CCN(CC(=O)N2CCOCC2)CC1	TRPC6 inh -5.21 | HEK293 MPD ctr-2 inactive | HEK293 MPD ctr 2-2 inactive | TRPC4 ctr mod inactive | TRPC4 ctr inh 2 inactive | TRPC6 inh conf inactive | TRPC6 act confirm inactive
Cc1ccccc1NC1=C/C(=N\S(=O)(=O)c2ccc(C(=O)O)cc2)c2ccccc2C1=O	none
CCN(CC)CCCN(C(=O)c1ccco1)c1nc(-c2ccc(Cl)cc2)cs1	TRPC6 inh -7.5 | TRPC4 sel inh 2 26% | TRPC4 spec -13% | HEK293 MPD ctr 2-1 inactive | HEK293 MPD ctr-1 -154% | TRPC6 inh conf 60% | TRPC6 act confirm inactive
CCOc1ccc(N(C)c2ccc(/C=C3/SC(=S)NC3=O)cc2)cc1	TRPC6 activator 18 | HEK293 MPD ctr-2 inactive | HEK293 MPD ctr 2-2 inactive | TRPC4 ctr mod 82% | TRPC4 ctr inh 2 inactive | TRPC6 inh conf inactive | TRPC6 act confirm inactive
